Reference: ChEMBL document CHEMBL3621080, “Dihydrithieno[2,3-b]naphto-4,9-dione analogues as anticancer agents: Synthesis and in cell pharmacological studies” (Eur J Med Chem, 2015)
Activity calls are given as the source filed them. The rule behind the calls is not given here.

What was measured:
[1] = Antiproliferative activity against human HuH7 cells assessed as growth inhibition incubated for 48 hrs by MTT assay; assay type: functional, cell-based; settings: Huh-7, 48 h
Outline: (§1)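 Cell lines were grown at 37 °C in 5% CO2 with 10% FBS and penicillin/streptomycin, in DMEM for HuH7 and LN229 and in RPMI-1640 for BxPC3 and MCF7. Cells were seeded at 10^5 per well and left 24 h to attach. Compounds were then added at […] for 48 h. MTT at 1 mg/mL was applied for 2 h at 37 °C in the dark, formazan was dissolved in DMSO and read at 570 nm. Results are relative to 0.5% DMSO vehicle control, with IC50 by linear/polynomial regression, in triplicate.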

MCF7 = experiment: Antiproliferative activity against human MCF7 cells assessed as growth inhibition incubated for 48 hrs by MTT assay; assay type: functional, cell-based; settings: MCF7, 48 h; outline: as §1
[2] = Antiproliferative activity against human LN229 cells assessed as growth inhibition incubated for 48 hrs by MTT assay; assay type: functional, cell-based; settings: LN-229, 48 h; outline: as §1
[3] = Antiproliferative activity against human BxPC3 cells assessed as growth inhibition incubated for 48 hrs by MTT assay; assay type: functional, cell-based; settings: BXPC-3, 48 h; outline: as §1
[4] = (§2) Cytotoxicity against rat H9c2 cells assessed as cell growth at 2.5 uM incubated for 48 hrs by MTT assay relative to control; assay type: cell-based; settings: H9c2 cells, read-out: Activity
H9c2 [5] = experiment: Cytotoxicity against rat H9c2 cell membrane assessed as induction of lipid peroxidation at 2.5 uM incubated for 48 hrs by TBARS method; assay type: cell-based; settings: h9c2, 48 h
Outline: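 H9C2 cells were treated for 48 h at […] and lysed in ice-cold Tris/NaCl/EDTA/1% Triton with protease inhibitors. Membranes were pelleted at 1200 g for 10 min and the protein content measured. Membrane aliquots were heated at 100 °C for 30 min in 15% TCA/0.3% TBA in 0.12 N HCl, cooled and centrifuged, and the TBA adduct read at 532 nm. Values are per mg protein, mean ± SEM, n=3.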

[6] = Cytotoxicity against human LN229 cells assessed as growth inhibition at 0.6 uM incubated for 48 hrs by MTT assay relative to control; assay type: functional, LN-229; set-up: scale not given: the % may be the effect or the level left
[7] = Drug uptake in human LN229 cell nucleus at 0.6 uM incubated for 48 hrs by confocal microscopy; assay type: ADME, cell-based; settings: ln229, 48 h
Outline: (§3)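 LN229 cells were treated for 48 h at […] and fixed in 4% paraformaldehyde. Nuclei were counterstained with DAPI and vimentin immunostained. Compound localisation was imaged by its red signal using confocal microscopy.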

LN-229 [8] = experiment: Inhibition of glucose uptake in human LN229 cells assessed as glucose concentration per ug protein at 0.6 uM incubated for 48 hrs by liquid scintillation method (reference value: 98 +/- 8 mg/dl/ug protein); assay type: functional
H9c2 [9] = experiment: as §2; assay type: cell-based; settings: h9c2, 48 h, 2.5 µM
[10] = Drug uptake in human LN229 cell cytoplasm at 0.6 uM incubated for 48 hrs by confocal microscopy; assay type: ADME, cell-based; settings: ln229, 48 h; outline: as §3
LN-229 [11] = experiment: Induction of cell differentiation in human LN229 cells assessed as vimentin remodelling at 0.6 uM incubated for 48 hrs by immunostaining method; assay type: functional, cell-based
Outline: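 LN229 cells were treated for 48 h at […], fixed in 4% paraformaldehyde and permeabilised 5 min in 1% Triton. They were stained with anti-vimentin (1:1000) followed by Cy3 anti-rabbit IgG (1:200, 45 min), with DAPI nuclei, and imaged by confocal microscopy.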

[12] = Down regulation of AKT expression in human LN229 cells at 0.6 uM incubated for 48 hrs by Western blot method; assay type: functional, cell-based; settings: LN-229
Outline: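 LN229 cells grown in DMEM with 10% FBS and penicillin/streptomycin at 37 °C, 5% CO2, treated 48 h. Cells washed in ice-cold PBS/BSA and lysed in Triton/deoxycholate buffer with protease inhibitors. Equal protein run on SDS-PAGE, then nitrocellulose. Anti-AKT overnight in TBS/1% milk/0.05% Tween 20; tubulin also probed. HRP secondary 1 h at room temperature.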

LN-229 [13] = experiment: Induction of lipid peroxidation in human LN229 cells assessed as increase in TBARS level at 0.6 uM incubated for 48 hrs by TBARS assay; assay type: functional
Outline: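 LN229 cells in DMEM with 10% FBS, treated 48 h. Lysed in ice-cold Tris/NaCl/EDTA/1% Triton with protease inhibitors, spun 1200 g for 10 min; membrane pellet redissolved and protein measured. Membranes heated with 15% TCA/0.3% TBA in 0.12 N HCl at 100 °C for 30 min, cooled, spun 15,000 g, read at 532 nm. TBARS expressed per mg protein; mean of three experiments.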

LN-229 [14] = experiment: Inhibition of glucose uptake in human LN229 cells assessed as glucose concentration per ug protein at 0.6 uM incubated for 48 hrs by liquid scintillation method relative to control; assay type: functional
LN-229 [15] = experiment: Induction of apoptosis in human LN229 cells assessed as caspase-3 activation at 0.6 uM incubated for 48 hrs by cell-free caspase-3 activity assay

IC50 (MCF7) | SMILES | IC50 [1] | IC50 [2] | IC50 [3] | viability at 48 h, 2.5 µM [4] | Activity (H9c2 [5]) | Activity [6] | also measured
1.26 µM | Cl.O=C(CN1CCCCC1)NC1(CO)CSC2=C1C(=O)c1ccccc1C2=O (configuration not stated) | 0.96 µM | 0.51 µM | 2.51 µM | 83% | Toxic |  | 
 | Cl.O=C(CN1CCCCC1)N[C@@]1(C(=O)NCc2ccc(Cl)cc2)CSC2=C1C(=O)c1ccccc1C2=O |  |  |  |  |  | 50% | 
 | COc1cccc2c1C(=O)c1c(O)c3c(c(O)c1C2=O)C[C@@](O)(C(=O)CO)C[C@@H]3O[C@H]1C[C@H](N)[C@H](O)[C@H](C)O1 [DOXORUBICIN] | 1.11 µM | 2.25 µM | 1.78 µM | 53% | Toxic |  | Drug uptake [7]: Active; Activity (LN-229 [8]): 120 mg/dL
0.82 µM | Cl.O=C(CN1CCCCC1)NC1(C(=O)NCc2ccc(Cl)cc2)CSC2=C1C(=O)c1ccccc1C2=O (configuration not stated) | 1.02 µM | 0.61 µM | 0.83 µM |  | Non-toxic | 50% | Activity (H9c2 [9]): Non-toxic; Drug uptake [10]: Active; Activity (LN-229 [8]): 215 mg/dL; Activity (LN-229 [11]): Active; fold change (FC) [12]: 2; fold change (FC) (LN-229 [13]): 5; fold change (FC) (LN-229 [14]): 2.2; fold change (FC) (LN-229 [15]): 3
2.12 µM | O=C(CNc1ccc(Cl)cc1)NC1(CO)CSC2=C1C(=O)c1ccccc1C2=O (configuration not stated) | 3.51 µM | 1.23 µM | 2.18 µM |  |  |  | 
1.72 µM | O=C(CNCc1ccc(Cl)cc1)NC1(CO)CSC2=C1C(=O)c1ccccc1C2=O (configuration not stated) | 3.9 µM | 1.25 µM | 1.68 µM |  |  |  | 
0.47 µM | O=C(NC1(C(=O)NCc2ccc(Cl)cc2)CSC2=C1C(=O)c1ccccc1C2=O)c1ccc(Cl)cc1 (configuration not stated) | 0.44 µM | 0.32 µM | 0.66 µM | 61% | Toxic |  | 
> 10 µM | O=C(NC1(CO)CSC2=C1C(=O)c1ccccc1C2=O)c1ccc(Cl)cc1 (configuration not stated) | > 10 µM | > 10 µM | > 10 µM |  |  |  | 
 | Cl.O=C(CN1CCCCC1)N[C@]1(C(=O)NCc2ccc(Cl)cc2)CSC2=C1C(=O)c1ccccc1C2=O |  |  |  |  |  | 48% | 
